Measured values: ChEMBL document CHEMBL4422629, “Discovery of an Orally Bioavailable and Central Nervous System (CNS) Penetrant mGlu7 Negative Allosteric Modulator (NAM) in Vivo Tool Compound: N-(2-(1 H-1,2,4-triazol-1-yl)-5-(trifluoromethoxy)phenyl)-4-(cyclopropylmethoxy)-3-methoxybenzamide (VU6012962)” (J Med Chem, 2019)
pIC50: −log10 of the molar value. Calls of active or inactive are those of the source. No cut-off for these calls is given here.

What was measured:
[1] = target: Metabotropic glutamate receptor 7 (Rattus norvegicus, UniProt P35400); assay: Negative allosteric modulation of rat mGlu7 receptor expressed in HEK cells harboring Ga15 assessed as reduction in L-AP4-induced calcium flux preincubated for 142 secs followed by agonist addition and measured after 120 secs by Fluo-4-AM-dye based fluorescence assay; type: functional, cell-based
Chain of Metabotropic glutamate receptor 7 (P35400 whole entry): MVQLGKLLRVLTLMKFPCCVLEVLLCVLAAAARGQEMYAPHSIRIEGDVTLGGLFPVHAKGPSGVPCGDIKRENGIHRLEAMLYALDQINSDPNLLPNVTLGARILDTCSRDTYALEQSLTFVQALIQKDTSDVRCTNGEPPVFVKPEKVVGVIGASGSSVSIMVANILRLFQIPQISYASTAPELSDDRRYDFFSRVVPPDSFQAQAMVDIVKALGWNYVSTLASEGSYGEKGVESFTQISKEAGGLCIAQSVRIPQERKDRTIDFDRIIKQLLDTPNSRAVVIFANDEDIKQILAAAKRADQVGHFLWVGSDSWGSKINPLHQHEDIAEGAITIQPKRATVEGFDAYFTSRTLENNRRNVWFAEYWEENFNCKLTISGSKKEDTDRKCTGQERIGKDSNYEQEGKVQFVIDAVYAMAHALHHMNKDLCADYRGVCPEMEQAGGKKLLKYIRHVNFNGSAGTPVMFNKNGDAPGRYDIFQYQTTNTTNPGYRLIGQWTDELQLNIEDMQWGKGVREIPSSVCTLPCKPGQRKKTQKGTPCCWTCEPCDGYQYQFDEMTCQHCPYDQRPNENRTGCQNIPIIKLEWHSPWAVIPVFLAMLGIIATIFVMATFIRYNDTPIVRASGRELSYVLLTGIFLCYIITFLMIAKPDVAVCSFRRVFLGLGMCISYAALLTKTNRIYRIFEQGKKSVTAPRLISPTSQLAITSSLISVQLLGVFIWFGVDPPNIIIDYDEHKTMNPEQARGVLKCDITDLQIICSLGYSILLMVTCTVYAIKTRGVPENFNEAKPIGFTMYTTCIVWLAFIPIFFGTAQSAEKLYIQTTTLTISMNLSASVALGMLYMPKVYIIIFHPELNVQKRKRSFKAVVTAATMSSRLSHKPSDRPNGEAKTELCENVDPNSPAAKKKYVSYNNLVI

[2] = Fraction unbound in Sprague-Dawley rat plasma at 0.2 to 0.25 mg/kg, iv via cassette dosing measured up to 24 hrs post dose by LC/MS/MS analysis; type: ADME, organism-based; conditions: for fraction unbound at 24 h: Sprague-Dawley, plasma
[3] = Unbound fraction in Sprague-Dawley rat brain at 0.2 to 0.25 mg/kg, iv via cassette dosing measured up to 24 hrs post dose by LC/MS/MS analysis; type: ADME, organism-based
[4] = Brain to plasma permeability coefficient, Kp of the compound in Sprague-Dawley rat at 0.2 to 0.25 mg/kg, iv via cassette dosing measured up to 24 hrs post dose by LC/MS/MS analysis; type: ADME, organism-based
Outline: (§1)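 Rat IV cassette study of plasma:brain levels. Brain Kp taken as total brain:plasma; Kp,uu corrected with the rat brain homogenate unbound fraction.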

[5] = Fraction unbound in mouse plasma at 0.2 to 0.25 mg/kg, iv via cassette dosing measured up to 24 hrs post dose by LC/MS/MS analysis; type: ADME, organism-based
[6] = Total brain concentration in Sprague-Dawley rat at 0.2 to 0.25 mg/kg, iv via cassette dosing measured up to 24 hrs post dose by LC/MS/MS analysis; type: ADME, organism-based; conditions: read-out: Drug uptake; outline: as §1
[7] = Unbound brain-to-plasma concentration ratio in Sprague-Dawley rat brain at 0.2 to 0.25 mg/kg, iv via cassette dosing measured up to 24 hrs post dose by LC/MS/MS analysis; type: ADME, organism-based; outline: as §1
[8] = Fraction unbound in Sprague-Dawley rat brain at 0.2 to 0.25 mg/kg, iv via cassette dosing measured up to 24 hrs post dose by LC/MS/MS analysis; type: ADME, organism-based
[9] = Half life in Sprague-Dawley rat at 0.2 mg/kg, iv or 10 mg/kg, po measured up to 24 hrs by LC-MS/MS analysis; type: ADME, organism-based; conditions: in vivo
Outline: (§2)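 Rat discrete pharmacokinetics after iv and po (10 mg/kg) dosing, giving plasma clearance, Vss, half-life and oral bioavailability.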

[10] = Oral bioavailability in Sprague-Dawley rat at 10 mg/kg measured up to 24 hrs by LC-MS/MS analysis; type: ADME, organism-based; conditions: in vivo; outline: as §2
[11] = Volume of distribution at steady state in Sprague-Dawley rat at 0.2 mg/kg, iv or 10 mg/kg, po measured up to 24 hrs by LC-MS/MS analysis; type: ADME, organism-based; conditions: in vivo; outline: as §2
[12] = Brain to plasma permeability coefficient, Kp of the compound in Sprague-Dawley rat at 30 mg/kg, ip measured at 1 hr post dose by LC/MS/MS analysis; type: ADME, organism-based
Outline: (§3)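 Rat tissue distribution after a single 30 mg/kg ip dose, with compound measured in plasma, brain and CSF. Kp taken as tissue:plasma total ratio. Unbound levels used plasma protein binding and brain homogenate binding fractions.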

[13] = Total plasma concentration in Sprague-Dawley rat at 30 mg/kg, ip measured at 1 hr post dose by LC/MS/MS analysis; type: ADME, organism-based; outline: as §3
[14] = Total brain concentration in Sprague-Dawley rat at 30 mg/kg, ip measured at 1 hr post dose by LC/MS/MS analysis; type: ADME, organism-based; conditions: read-out: Drug uptake; outline: as §3
[15] = Unbound brain to plasma concentration ratio in Sprague-Dawley rat at 30 mg/kg, ip measured at 1 hr post dose by LC/MS/MS analysis; type: ADME, organism-based; outline: as §3
[16] = Fraction unbound in Sprague-Dawley rat plasma at 30 mg/kg, ip measured at 1 hr post dose by LC/MS/MS analysis; type: ADME, organism-based; conditions: in vivo
[17] = Fraction unbound in Sprague-Dawley rat brain at 30 mg/kg, ip measured at 1 hr post dose by LC/MS/MS analysis; type: ADME, organism-based; conditions: in vivo
[18] = CSF to plasma permeability coefficient, Kp of the compound in Sprague-Dawley rat at 30 mg/kg, ip measured at 1 hr post dose by LC/MS/MS analysis; type: ADME, organism-based; outline: as §3
[19] = target: Metabotropic glutamate receptor 1 (Homo sapiens, UniProt Q13255); assay: Negative allosteric modulation of mGlu1 receptor (unknown origin)
[20] = target: Metabotropic glutamate receptor 2 (Homo sapiens, UniProt Q14416); assay: Negative allosteric modulation of mGlu2 receptor (unknown origin)
[21] = target: Metabotropic glutamate receptor 3 (Homo sapiens, UniProt Q14832); assay: Negative allosteric modulation of mGlu3 receptor (unknown origin)
Chain of Metabotropic glutamate receptor 3 (Q14832 whole entry): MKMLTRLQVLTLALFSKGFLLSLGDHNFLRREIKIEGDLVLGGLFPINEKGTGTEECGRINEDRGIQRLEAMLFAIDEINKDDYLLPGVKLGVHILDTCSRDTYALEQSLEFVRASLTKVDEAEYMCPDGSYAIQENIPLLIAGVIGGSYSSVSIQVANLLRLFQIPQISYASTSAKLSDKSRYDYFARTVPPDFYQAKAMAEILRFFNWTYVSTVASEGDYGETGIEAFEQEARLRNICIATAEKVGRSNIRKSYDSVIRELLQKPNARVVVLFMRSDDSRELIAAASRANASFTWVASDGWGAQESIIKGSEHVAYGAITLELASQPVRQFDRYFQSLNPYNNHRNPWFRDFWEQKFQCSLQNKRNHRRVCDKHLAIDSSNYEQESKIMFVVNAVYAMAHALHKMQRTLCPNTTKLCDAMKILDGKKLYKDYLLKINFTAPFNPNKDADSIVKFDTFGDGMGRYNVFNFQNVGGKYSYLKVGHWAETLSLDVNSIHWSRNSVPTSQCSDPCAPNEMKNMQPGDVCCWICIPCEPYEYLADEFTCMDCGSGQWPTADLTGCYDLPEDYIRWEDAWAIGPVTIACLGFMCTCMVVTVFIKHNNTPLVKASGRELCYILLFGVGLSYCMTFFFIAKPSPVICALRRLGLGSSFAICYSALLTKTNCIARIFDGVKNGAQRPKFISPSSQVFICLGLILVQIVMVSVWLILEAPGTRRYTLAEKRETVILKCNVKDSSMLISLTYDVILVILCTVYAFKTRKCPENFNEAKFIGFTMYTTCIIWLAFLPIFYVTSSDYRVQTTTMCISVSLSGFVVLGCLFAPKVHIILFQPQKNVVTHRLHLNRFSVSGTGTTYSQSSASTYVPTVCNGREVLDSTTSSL

[22] = target: Metabotropic glutamate receptor 4 (Homo sapiens, UniProt Q14833); assay: Negative allosteric modulation of mGlu4 receptor (unknown origin)
Chain of Metabotropic glutamate receptor 4 (Q14833 whole entry): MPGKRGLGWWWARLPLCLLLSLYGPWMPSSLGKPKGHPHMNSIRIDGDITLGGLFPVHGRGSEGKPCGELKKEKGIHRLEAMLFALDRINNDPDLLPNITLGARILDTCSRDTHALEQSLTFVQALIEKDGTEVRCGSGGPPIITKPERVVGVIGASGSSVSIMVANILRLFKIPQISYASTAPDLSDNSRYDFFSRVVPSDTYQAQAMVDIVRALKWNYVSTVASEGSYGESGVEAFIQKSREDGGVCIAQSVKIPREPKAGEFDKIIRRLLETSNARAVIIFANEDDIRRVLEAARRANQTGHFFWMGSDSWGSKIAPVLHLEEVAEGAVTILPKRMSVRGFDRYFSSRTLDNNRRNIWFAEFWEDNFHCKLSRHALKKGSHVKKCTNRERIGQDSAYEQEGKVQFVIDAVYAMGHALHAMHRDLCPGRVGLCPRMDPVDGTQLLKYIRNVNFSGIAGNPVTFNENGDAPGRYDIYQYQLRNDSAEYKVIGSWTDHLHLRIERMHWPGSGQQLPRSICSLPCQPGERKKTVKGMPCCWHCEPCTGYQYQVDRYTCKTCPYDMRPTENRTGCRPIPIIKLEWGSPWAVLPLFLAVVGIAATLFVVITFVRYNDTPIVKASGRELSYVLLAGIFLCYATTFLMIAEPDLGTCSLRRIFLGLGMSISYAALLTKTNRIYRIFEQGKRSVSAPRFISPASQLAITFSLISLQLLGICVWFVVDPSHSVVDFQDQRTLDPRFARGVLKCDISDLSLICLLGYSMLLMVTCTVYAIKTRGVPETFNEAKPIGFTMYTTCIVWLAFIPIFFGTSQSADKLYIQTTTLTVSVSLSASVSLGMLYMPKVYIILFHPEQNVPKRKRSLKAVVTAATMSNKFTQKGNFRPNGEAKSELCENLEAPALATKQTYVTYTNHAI

[23] = target: Metabotropic glutamate receptor 5 (Homo sapiens, UniProt P41594); assay: Negative allosteric modulation of mGlu5 receptor (unknown origin)
[24] = target: Metabotropic glutamate receptor 6 (Homo sapiens, UniProt O15303); assay: Negative allosteric modulation of mGlu6 receptor (unknown origin)
Chain of Metabotropic glutamate receptor 6 (O15303 whole entry): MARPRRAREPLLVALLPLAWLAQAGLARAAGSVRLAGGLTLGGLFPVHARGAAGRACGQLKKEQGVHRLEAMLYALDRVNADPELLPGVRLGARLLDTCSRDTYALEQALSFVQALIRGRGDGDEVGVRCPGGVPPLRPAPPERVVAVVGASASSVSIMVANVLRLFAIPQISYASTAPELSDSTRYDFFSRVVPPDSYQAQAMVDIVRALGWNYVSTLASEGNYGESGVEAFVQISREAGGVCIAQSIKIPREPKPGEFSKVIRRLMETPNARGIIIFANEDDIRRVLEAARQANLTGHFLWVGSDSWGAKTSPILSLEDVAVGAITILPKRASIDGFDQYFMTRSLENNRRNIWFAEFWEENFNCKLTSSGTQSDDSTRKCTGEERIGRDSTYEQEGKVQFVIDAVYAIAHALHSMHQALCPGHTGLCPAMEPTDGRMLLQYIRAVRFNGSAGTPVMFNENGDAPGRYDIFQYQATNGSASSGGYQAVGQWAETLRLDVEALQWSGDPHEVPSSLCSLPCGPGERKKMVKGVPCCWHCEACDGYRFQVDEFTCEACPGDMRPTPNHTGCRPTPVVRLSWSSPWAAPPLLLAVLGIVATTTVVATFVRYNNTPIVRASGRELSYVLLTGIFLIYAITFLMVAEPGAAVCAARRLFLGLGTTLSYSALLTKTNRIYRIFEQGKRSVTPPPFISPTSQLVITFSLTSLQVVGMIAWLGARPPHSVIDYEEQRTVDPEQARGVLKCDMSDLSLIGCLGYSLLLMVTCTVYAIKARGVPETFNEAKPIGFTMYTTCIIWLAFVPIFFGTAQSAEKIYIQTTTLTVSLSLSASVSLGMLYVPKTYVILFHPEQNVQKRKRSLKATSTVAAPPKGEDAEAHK

[25] = target: Metabotropic glutamate receptor 8 (Homo sapiens, UniProt O00222); assay: Negative allosteric modulation of mGlu8 receptor (unknown origin)
Chain of Metabotropic glutamate receptor 8 (O00222 whole entry): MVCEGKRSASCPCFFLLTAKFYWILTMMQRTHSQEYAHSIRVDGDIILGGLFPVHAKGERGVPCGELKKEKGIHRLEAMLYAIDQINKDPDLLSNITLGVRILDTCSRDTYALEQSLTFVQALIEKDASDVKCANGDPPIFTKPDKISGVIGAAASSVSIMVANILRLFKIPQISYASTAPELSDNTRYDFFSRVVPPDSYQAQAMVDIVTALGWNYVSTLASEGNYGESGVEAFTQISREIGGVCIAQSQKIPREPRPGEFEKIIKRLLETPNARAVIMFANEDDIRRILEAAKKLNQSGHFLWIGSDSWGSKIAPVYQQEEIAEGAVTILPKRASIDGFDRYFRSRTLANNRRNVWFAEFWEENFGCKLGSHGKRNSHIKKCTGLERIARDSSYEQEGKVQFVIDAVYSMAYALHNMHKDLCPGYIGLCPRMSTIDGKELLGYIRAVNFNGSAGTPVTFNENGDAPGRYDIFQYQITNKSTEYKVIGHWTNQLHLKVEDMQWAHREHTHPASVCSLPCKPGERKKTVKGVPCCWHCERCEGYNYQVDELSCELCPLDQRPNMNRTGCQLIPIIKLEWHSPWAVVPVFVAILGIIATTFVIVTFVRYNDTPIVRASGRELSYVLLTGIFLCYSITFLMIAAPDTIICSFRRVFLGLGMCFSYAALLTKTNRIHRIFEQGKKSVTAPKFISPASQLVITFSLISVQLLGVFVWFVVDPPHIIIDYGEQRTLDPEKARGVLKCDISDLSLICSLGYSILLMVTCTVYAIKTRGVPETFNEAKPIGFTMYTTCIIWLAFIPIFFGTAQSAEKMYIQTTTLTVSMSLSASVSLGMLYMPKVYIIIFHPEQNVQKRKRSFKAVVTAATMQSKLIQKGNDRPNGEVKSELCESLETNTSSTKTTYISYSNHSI

[26] = test system: Mus musculus; assay: Anti-anxiety activity in ip dosed C57Bl/6J mouse assessed as increase in total time spent in open arms by elevated zero maze assay; type: functional; conditions: read-out: MED
Outline: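 Mouse elevated zero maze after intraperitoneal dosing at several doses; read-out was total time in open arms. Analysis by one-way ANOVA with Bonferroni post hoc test against vehicle.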

[27] = test system: Mus musculus; assay: Reduction in locomotive activity in C57Bl/6J mouse assessed as reduction in total distance traveled in maze at 10 mg/kg, ip after 120 secs by elevated zero maze assay; type: ADME, organism-based; conditions: in vivo, 2 min
Outline: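 Elevated zero maze in mice dosed intraperitoneally; locomotion read as total distance traveled. Analysis by one-way ANOVA with Bonferroni post hoc test between doses.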

[28] = test system: Mus musculus; assay: Anxiolytic-like activity in C57Bl/6J mouse assessed as suppression of marble burying activity at 3 mg/kg, ip administered 45 mins before habituation for 15 mins and measured following 30 mins interval by marble burying assay; type: functional, organism-based
Outline: (§4)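 Mouse marble-burying assay, ip dosing of test agent or fluoxetine, counting marbles buried. Analysis by one-way ANOVA with Dunnett's post hoc test against vehicle, plus Grubb's outlier test.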

[29] = test system: Mus musculus; assay: Anxiolytic-like activity in C57Bl/6J mouse assessed as increase in total time spent in the light side of the chamber at 3 mg/kg, ip measured during 10-min testing period; type: functional, organism-based
Outline: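 Mouse light/dark box at 3 mg/kg ip, with fluoxetine 15 mg/kg ip as reference; read-out was total time in the light side. Analysis by one-way ANOVA with Dunnett's post hoc test against vehicle, plus Grubb's outlier test.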

[30] = Drug level in Sprague-Dawley rat cerebrospinal fluid at 30 mg/kg, ip measured at 1 hr post dose by LC/MS/MS analysis; type: ADME, organism-based; conditions: read-out: Drug uptake; outline: as §3
[31] = Drug level in C57Bl/6J mouse cerebrospinal fluid at 3 mg/kg, ip measured at 1 hr post dose by LC/MS/MS analysis; type: ADME, organism-based; conditions: read-out: Drug uptake
Outline: (§5)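 Mouse pharmacokinetic assessment at 3 mg/kg ip, sampled at the 1 h time point used in the behavioural tests.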

[32] = Plasma concentration in C57Bl/6J mouse at 3 mg/kg, ip measured at 1 hr post dose by LC/MS/MS analysis; type: ADME, organism-based; outline: as §5
[33] = target: 5-hydroxytryptamine receptor 2B (Homo sapiens) (UniProt P41595); assay: Binding affinity to cloned human 5-HT2B expressed in CHO-K1 cell membranes by radioligand displacement assay
Chain of 5-hydroxytryptamine receptor 2B (Homo sapiens) (P41595 whole entry): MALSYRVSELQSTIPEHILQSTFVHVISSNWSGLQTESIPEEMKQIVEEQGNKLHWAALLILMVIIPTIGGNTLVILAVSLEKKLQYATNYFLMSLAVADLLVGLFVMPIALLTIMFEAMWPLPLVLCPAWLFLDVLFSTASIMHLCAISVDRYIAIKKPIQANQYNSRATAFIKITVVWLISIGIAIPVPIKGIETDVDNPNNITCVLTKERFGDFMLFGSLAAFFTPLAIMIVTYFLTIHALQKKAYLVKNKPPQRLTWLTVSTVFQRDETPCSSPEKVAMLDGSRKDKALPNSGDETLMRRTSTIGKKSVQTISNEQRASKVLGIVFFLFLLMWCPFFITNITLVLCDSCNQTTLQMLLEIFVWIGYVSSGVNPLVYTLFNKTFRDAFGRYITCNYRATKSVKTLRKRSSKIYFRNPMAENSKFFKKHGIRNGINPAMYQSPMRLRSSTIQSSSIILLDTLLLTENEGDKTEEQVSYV
Outline: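 Eurofins lead profiling panel of 68 GPCRs, ion channels and transporters, tested at 10 μM and read as percent activity.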

[34] = Ratio of drug level in Sprague-Dawley rat cerebrospinal fluid at 30 mg/kg, ip measured at 1 hr post dose by LC/MS/MS analysis to Negative allosteric modulation of rat mGlu7 receptor expressed in HEK cells harboring Ga15; type: ADME, organism-based; conditions: in vivo
[35] = test system: Mus musculus; assay: Anxiolytic-like activity in C57Bl/6J mouse assessed as suppression of marble burying activity […], ip administered 45 mins before habituation for 15 mins and measured following 30 mins interval by marble burying assay; type: functional, organism-based; conditions: 3 mg/kg, in the assay text read “3 mg/kg” for “15 mg/kg”; outline: as §4
[36] = Ratio of drug level in C57Bl/6J mouse cerebrospinal fluid at 3 mg/kg, ip measured at 1 hr post dose by LC/MS/MS analysis to negative allosteric modulation of rat mGlu7 receptor expressed in HEK cells harboring Ga15; type: ADME, organism-based; conditions: in vivo
[37] = Unbound brain concentration in Sprague-Dawley rat at 0.2 to 0.25 mg/kg, iv via cassette dosing measured up to 24 hrs post dose by LC/MS/MS analysis; type: ADME, organism-based; conditions: in vivo; outline: as §1
[38] = test system: Mus musculus; assay: Anxiolytic-like activity in C57Bl/6J mouse assessed as increase in total time spent in the light side of the chamber at 15 mg/kg, ip measured during 10-min testing period; type: functional, organism-based
Outline: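 Mouse light/dark box anxiety model; single ip dose with a 1 h treatment time before testing. Read-out is total time spent in the light side of the chamber versus vehicle-treated controls. Groups compared by one-way ANOVA with Dunnett's post hoc test; all data points screened with Grubb's outlier test.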

SMILES: COc1cc(C(=O)Nc2cc(OC(F)(F)F)ccc2-n2cncn2)ccc1OCC(C)C
- pIC50 [1]: 5.92

SMILES: COc1cc(C(=O)Nc2cc(OC(F)(F)F)ccc2-n2cncn2)ccc1OCC(F)(F)F
- pIC50 [1]: < 4.52

SMILES: COc1cc(F)c(OCCNc2cc(Cl)ccc2-n2cncn2)cc1OC
- pIC50 [1]: < 5.00

SMILES: COc1cc(F)c(CCCNc2cc(Cl)ccc2-n2cncn2)cc1OC
- pIC50 [1]: < 5.00

SMILES: COc1cc(C(=O)Nc2cc(OC(F)(F)F)ccc2-n2cncn2)ccc1OCc1ccccc1
- pIC50 [1]: 5.51

SMILES: COc1cc(C(=O)Nc2cc(OC(F)(F)F)ccc2-n2cncn2)ccc1OCC1CCCC1
- pIC50 [1]: 5.55

SMILES: COc1cc(C(=O)Nc2cc(OC(F)(F)F)ccc2-n2cncn2)ccc1OCC1CCC1
- pIC50 [1]: 5.85

SMILES: COc1ccc(CNc2cc(OC(F)(F)F)ccc2-n2cncn2)cc1OC
- pIC50 [1]: 5.23
- fraction unbound at 24 h [2]: 0.01 to 0.03
- fraction unbound at 24 h [3]: < 0.003

SMILES: COc1ccc(CCCNc2cc(OC(F)(F)F)ccc2-n2cncn2)cc1OC
- pIC50 [1]: 5.80
- fraction unbound at 24 h [2]: 0.01 to 0.03
- fraction unbound at 24 h [3]: < 0.003

SMILES: COc1cc(C(=O)Nc2cc(OC(F)(F)F)ccc2-n2cncn2)ccc1OCC1CC1
- pIC50 [1]: 6.46
- Kp [4]: 2.35
- Fu ([2]; in vivo, 24 h): 0.028
- fraction unbound at 24 h [5]: 0.026
- concentration at 24 h [6]: 375 nM
- K(p,uu,brain) [7]: 0.75
- fraction unbound at 24 h [3]: 0.009
- fraction unbound at 24 h [8]: 0.009
- t1/2 [9]: 40 min
- F [10]: 74.9%
- Vdss [11]: 1.9 L/kg
- Kp [12]: 1.24
- concentration at 1 h [13]: 598 nM
- concentration at 1 h [14]: 745 nM
- K(p,uu,brain) [15]: 0.38
- Cp(f) [16]: 16.7 nM
- Drug uptake(free) [17]: 6.4 nM
- Kp [18]: 2.15
- pIC50 [19]: < 5.00
- pIC50 [20]: < 5.00
- pIC50 [21]: < 5.00
- pIC50 [22]: < 5.00
- pIC50 [23]: < 5.00
- pIC50 [24]: < 5.00
- pIC50 [25]: < 5.00
- minimal effective dose [26]: 3 mg/kg
- Activity [27]: Toxic
- Activity [28]: Active
- Activity [29]: Active
- concentration at 1 h [30]: 1300 nM
- concentration at 1 h [31]: 883 nM
- concentration at 1 h [32]: 303 nM
- Activity [33]: > 50%
- Ratio [34]: 3.8
- Activity [35]: Active
- Ratio [36]: 2.5
- Drug uptake(free) [37]: 3.4 nM

SMILES: CNCCC(Oc1ccc(C(F)(F)F)cc1)c1ccccc1 (centres undefined)
- Activity [38]: Active

SMILES: COc1cc(F)c(OCCNc2cc(OC(F)(F)F)ccc2-n2cncn2)cc1OC
- pIC50 [1]: 5.92
- fraction unbound at 24 h [2]: 0.01 to 0.03
- fraction unbound at 24 h [3]: < 0.003

SMILES: COc1ccc(CNc2cc(Cl)ccc2-n2cncn2)cc1OC
- pIC50 [1]: 5.10

SMILES: COc1ccc(CCCNc2cc(Cl)ccc2-n2cncn2)cc1OC
- pIC50 [1]: < 5.00

SMILES: COc1cc(F)c(CCCNc2cc(OC(F)(F)F)ccc2-n2cncn2)cc1OC
- pIC50 [1]: 5.89
- fraction unbound at 24 h [2]: 0.01 to 0.03
- fraction unbound at 24 h [3]: < 0.003
